We go through 29 compounds from ChEMBL document CHEMBL1127645, “Synthesis, structure-activity relationships, and pharmacological evaluation of a series of fluorinated 3-benzyl-5-indolecarboxamides: identification of 4-[[5-[((2R)-2-methyl-4,4,4-trifluorobutyl)carbamoyl]-1-methyl indol- 3-yl]methyl]-3-methoxy-N-[(2-methylphenyl)sulfonyl]benzamide, a potent, …” (J Med Chem, 1994).

The test system of data set [1] is Cysteinyl leukotriene receptor (Cavia porcellus). Put plainly: Inhibition of percent protection from LTD4-induced dyspnea in a conscious guinea pig administered intravenously.
Data set [2] can be described thus: Partition coefficient (logP). The following applies: octanol/water.
Data set [3] has as its target T1, Cysteinyl leukotriene receptor 1 (Cavia porcellus, UniProt Q2NNR5).
T1 sequence (Q2NNR5 whole entry): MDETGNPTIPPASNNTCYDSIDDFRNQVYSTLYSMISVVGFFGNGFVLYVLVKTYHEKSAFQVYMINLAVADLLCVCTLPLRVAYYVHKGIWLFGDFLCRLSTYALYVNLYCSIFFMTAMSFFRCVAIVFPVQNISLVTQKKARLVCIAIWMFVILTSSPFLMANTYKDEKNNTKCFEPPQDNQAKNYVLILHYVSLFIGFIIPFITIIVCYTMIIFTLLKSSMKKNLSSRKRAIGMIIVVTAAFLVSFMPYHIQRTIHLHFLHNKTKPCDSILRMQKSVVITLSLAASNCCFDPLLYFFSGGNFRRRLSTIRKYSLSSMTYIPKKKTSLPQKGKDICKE
Put plainly: Inhibition constant for displacement of [3H]LTD4 on guinea pig lung parenchymal membranes. The data set is classed as tissue-based, Lung parenchyma. The method in brief:
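Guinea pig lung parenchymal membranes; competitive displacement of [3H]LTD4. Ki taken as mean of two experiments, each run in duplicate on separate membrane batches.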

In data set [4] the test system is Cavia porcellus. Put plainly: ED50 (p.o.) / ED50 (i.v.) ratio of the compound. The data set is classed as functional. The gist of the method:
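Ratio of oral ED50 to intravenous ED50 from the conscious guinea pig LTD4-induced dyspnea model, used as an index of oral bioavailability.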

Data set [5] addresses T2, Cysteinyl leukotriene receptor 1 (Cavia porcellus) (UniProt Q2NNR5).
T2 sequence (whole entry): T1 sequence (Q2NNR5 whole entry)
Put plainly: Binding constant in guinea pig tracheal spirals with LTE4. The data set is classed as tissue-based. To be noted: Trachea. The method in brief: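 Guinea pig tracheal spirals contracted with LTE4 as agonist. Antagonist KB derived from concentration-response curves and reported as -log(KB) (pKB); n = number of concentration-response curves.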

The target of data set [6] is T2, Cysteinyl leukotriene receptor 1 (Cavia porcellus). Kind of data set: Effective dose for the inhibition of percent protection from LTD4-induced dyspnea in a conscious guinea pig administered through oral route. The data set is classed as functional. The gist of the method:
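Conscious guinea pig dyspnea model with LTD4 challenge; percent protection from dyspnea plotted against dose (oral or intravenous). ED50 obtained by regression using at least three doses from the linear portion of the dose-response curve; SEM for percent protection was generally ≤25% at each dose.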

The subject of data set [7] is Cavia porcellus. Kind of data set: Inhibition of protection from LTD4-induced dyspnea in a conscious guinea pig administered through oral route at a dose of 3 umol/kg. The data set is classed as functional.
The nature of data set [8]: Compound was evaluated for clearance in rat. The format is ADME, organism-based. To be noted: in vivo.
Data set [9] is filed under the species Rattus norvegicus. Put plainly: Compound was evaluated for the pharmacokinetic characters in Rat. The format is ADME, organism-based. The following applies: in vivo.
The nature of data set [10]: Compound was evaluated for the oral bioavailability in rat. The data set is classed as ADME, organism-based. The following applies: in vivo, read-out: Bioavailabiility.
The nature of data set [11]: Bioavailability in guinea pig. The data set is classed as ADME, organism-based, Cavia porcellus. To be noted: in vivo.
A short description of data set [12]: Compound was evaluated for the clearance in rat. To be noted: in vivo. The data set is classed as ADME, organism-based.
A short description of data set [13]: Clearance in guinea pig. The format is ADME, organism-based, Cavia porcellus. To be noted: in vivo.

Structures are written as SMILES.

For the compound `CCC(C)CNC(=O)c1ccc2c(c1)c(Cc1ccc(C(=O)NS(=O)(=O)c3ccccc3C)cc1OC)cn2C` (stereo not drawn), the figures for the 50% effective dose (ED50) in [1] and in data set [6] were 1.39 µmol/kg and 20 µmol/kg, respectively. Moreover, in [2], the logP is 5.85. The compound further displayed a Ki in data set [3] of 5.2 nM. The Ratio in [4] is on record as 14. For the same compound, the pKB in [5] amounted to 8.7.
Regarding `CCC(CNC(=O)c1ccc2c(c1)c(Cc1ccc(C(=O)NS(=O)(=O)c3ccccc3C)cc1OC)cn2CC)C(F)(F)F` (stereo not drawn), in data set [3], the affinity corresponds to a Ki of 5.3 nM. In data set [5], this compound came in with a pKB of 9.
The compound `CCCCC(CNC(=O)c1ccc2c(c1)c(Cc1ccc(C(=O)NS(=O)(=O)c3ccccc3C)cc1OC)cn2C)C(F)(F)F` (stereo not drawn) registered a Ki in data set [3] of 5 nM. Also, the pKB in [5] came out at 8.8.
`COc1cc(C(=O)NS(=O)(=O)c2ccccc2Cl)ccc1Cn1cc(C)c2ccc(C(=O)NCC(C)CC(F)(F)F)cc21` (stereo not drawn) yielded an inhibitory constant (Ki) in data set [3] of 4.9 nM.
`COc1cc(C(=O)NS(=O)(=O)c2ccccc2C)ccc1Cc1cn(C)c2ccc(C(=O)NCC3(CC(F)(F)F)CC3)cc12` returned a Ki in data set [3] of 4.6 nM.
The compound `COc1cc(C(=O)NS(=O)(=O)c2ccccc2C)ccc1Cc1cn(C)c2ccc(C(=O)NCC3CC(F)(F)C(F)(F)C3)cc12` returned a Ki in data set [3] of 1.3 nM. The compound also registered a pKB in data set [5] of 8.6. In data set [7], this compound showed an inhibition in vivo at 3 µmol/kg of 11%.
`COc1cc(C(=O)NS(=O)(=O)c2ccccc2C)ccc1Cc1cn(C)c2ccc(C(=O)NCC3CCCC3)cc12`: the median effective dose (ED50) was determined as 0.69 µmol/kg in data set [1] and 19.2 µmol/kg in [6]. In data set [3], this compound gave a Ki of 3.2 nM. In data set [4], the Ratio was 28. In addition, the negative-log KB (pKB) in data set [5] was found to be 8.4.
Consider `CCCn1cc(Cc2ccc(C(=O)NS(=O)(=O)c3ccccc3C)cc2OC)c2cc(C(=O)NCC(C)CC(F)(F)F)ccc21` (stereo not drawn), for which the affinity in [3], expressed as Ki, was 1.7 nM.
Turning to `COc1cc(C(=O)NS(=O)(=O)c2ccccc2C)ccc1Cn1cc(C)c2ccc(C(=O)NCC(C)CC(F)(F)F)cc21` (stereo not drawn), the inhibitory constant (Ki) in data set [3] is 0.44 nM. Moreover, in data set [5], the pKB stood at 9.6. In [6], this compound registered an ED50 of 2.29 µmol/kg.
Consider `COc1cc(C(=O)NS(=O)(=O)c2ccccc2C)ccc1Cc1cn(C)c2ccc(C(=O)NC[C@@H](C)CC(F)(F)F)cc12`, for which the values for the ED50 in data set [1] and in [6] were 0.047 µmol/kg and 3.73 µmol/kg, respectively. Besides, the clearance in data set [8] is 1.67 mL/min/kg. In [3], the affinity corresponds to a Ki of 1.45 nM. For the same compound, the Ratio in data set [4] is listed as 79. In addition, in data set [5], the pKB is 9.28. In addition, in [9], the Pharmacokinetic was 23%.
Take `CCC(CNC(=O)c1ccc2c(c1)c(Cc1ccc(C(=O)NS(=O)(=O)c3ccccc3C)cc1OC)cn2C)CC(F)(F)F` (stereo not drawn): the ED50 in [1] is 0.047 µmol/kg; in [6], 2.64 µmol/kg. Besides, the logP in [2] was 6.45. Further, the Ki in data set [3] stood at 5.3 nM. Further, in data set [4], the Ratio is recorded as 56. Besides, the pKB in [5] was 9.6.
Take `COc1cc(C(=O)NS(=O)(=O)c2ccccc2C)ccc1Cc1cn(C)c2ccc(C(=O)NCCCC(F)(F)F)cc12`: in [3], the Ki came out at 7.5 nM. The compound further displayed a pKB in data set [5] of 8.7.
`COc1cc(C(=O)NS(=O)(=O)c2ccccc2C)ccc1Cc1cn(C)c2ccc(C(=O)NCC(C)CC(F)(F)F)cc12` (stereo not drawn): the ED50 in [1] was found to be 0.036 µmol/kg; in data set [6], 1.44 µmol/kg. Moreover, the logP in [2] stood at 6.18. The figures for the bioavailability in data set [10] and in data set [11] were 33% and 12%, respectively. In addition, the clearance in [12] is 1.83 mL/min/kg; in data set [13], 12.3 mL/min/kg. The affinity in data set [3] corresponds to a Ki of 0.57 nM. The Ratio in [4] worked out at 40. Also, in data set [5], the pKB came to 9.93.
`COc1cc(C(=O)NS(=O)(=O)c2ccccc2C)ccc1Cn1ccc2ccc(C(=O)NCC(C)CC(F)(F)F)cc21` (stereo not drawn) had an inhibition constant Ki in data set [3] of 7.7 nM.
Take `COc1cc(C(=O)O)ccc1Cc1cn(C)c2ccc(C(=O)NCC(C)CC(F)(F)F)cc12` (stereo not drawn): the logP in [2] turned out to be 5.12.
As to `C=C(CNC(=O)c1ccc2c(c1)c(Cc1ccc(C(=O)NS(=O)(=O)c3ccccc3C)cc1OC)cn2C)CC(F)(F)F`, in [3], the inhibition constant (Ki) came out at 3.8 nM.
As for `COc1cc(C(=O)NS(=O)(=O)c2ccccc2Cl)ccc1Cc1cn(C)c2ccc(C(=O)NCC(C)CC(F)(F)F)cc12` (stereo not drawn), the ED50 is 0.024 µmol/kg in data set [1] and 2.5 µmol/kg in data set [6]. In [3], this compound came in with a Ki of 0.57 nM. For the same compound, in data set [4], the Ratio turned out to be 110. In [5], this compound displayed a negative logarithm of the KB (pKB) of 9.7.
For the compound `CCC(CC)CNC(=O)c1ccc2c(c1)c(Cc1ccc(C(=O)NS(=O)(=O)c3ccccc3C)cc1OC)cn2C`, the ED50 in data set [1] was found to be 1.09 µmol/kg; in data set [6] it was 14.7 µmol/kg. In [3], this compound came in with a Ki of 4.7 nM. Besides, the pKB in data set [5] was found to be 8.
The compound `CCC(CNC(=O)c1ccc2c(c1)c(Cc1ccc(C(=O)NS(=O)(=O)c3ccccc3Br)cc1OC)cn2C)CC(F)(F)F` (stereo not drawn) yielded a Ki in [3] of 2.4 nM. The pKB in data set [5] is 9.3. Moreover, the ED50 in data set [6] turned out to be 2.5 µmol/kg.
In the case of `COc1cc(C(=O)NS(=O)(=O)c2ccccc2Cl)ccc1Cn1ccc2ccc(C(=O)NCC(C)CC(F)(F)F)cc21` (stereo not drawn), in [3], the Ki worked out at 4.2 nM. This compound also gave a pKB in data set [5] of 8.9.
For `CCn1cc(Cc2ccc(C(=O)NS(=O)(=O)c3ccccc3C)cc2OC)c2cc(C(=O)NCC(C)CC(F)(F)F)ccc21` (stereo not drawn), the ED50 was 0.011 µmol/kg in data set [1] and 1.42 µmol/kg in data set [6]. Further, the Ki in data set [3] turned out to be 0.38 nM. Moreover, the Ratio in [4] turned out to be 129. For the same compound, in data set [5], the pKB was found to be 10.1.
In [2], `CCC(CC)CNC(=O)c1ccc2c(c1)c(Cc1ccc(C(=O)O)cc1OC)cn2C` showed a logP of 5.42.
For the compound `COc1cc(C(=O)NS(=O)(=O)c2ccccc2C)ccc1Cc1cn(C)c2ccc(C(=O)NCC(C)(C)CC(F)(F)F)cc12`, the Ki in data set [3] turned out to be 2.2 nM. The compound also displayed a pKB in [5] of 8.9.
`COc1cc(C(=O)NS(=O)(=O)c2ccccc2C)ccc1Cc1cn(C)c2ccc(C(=O)NC/C(C)=C\C(F)(F)F)cc12` had a Ki in [3] of 2.1 nM.
For `CCC(CNC(=O)c1ccc2c(c1)c(Cc1ccc(C(=O)O)cc1OC)cn2C)CC(F)(F)F` (stereo not drawn), the logP in data set [2] stood at 5.53.
As to `COc1cc(C(=O)NS(=O)(=O)c2ccccc2C)ccc1Cc1cn(C)c2ccc(NC(=O)OC3CCCC3)cc12`, in [5], the pKB came out at 9.67. In addition, in data set [6], the ED50 was 0.54 µmol/kg.
`COc1cc(C(=O)NS(=O)(=O)c2ccccc2C)ccc1Cc1cn(C)c2ccc(C(=O)NCC(C)C(F)(F)F)cc12` (stereo not drawn) showed a logP in data set [2] of 5.89. In data set [3], this compound came in with a Ki of 12 nM.
In data set [2], `COc1cc(C(=O)NS(=O)(=O)c2ccccc2C)ccc1Cc1cn(C)c2ccc(C(=O)NCCC(C)C(F)(F)F)cc12` (stereo not drawn) yielded a logP of 6.3. This compound also yielded a Ki in data set [3] of 7.3 nM.
For `CCC(C)CNC(=O)c1ccc2c(c1)c(Cc1ccc(C(=O)O)cc1OC)cn2C` (stereo not drawn), the logP in data set [2] is 4.86.

As usually defined, the ED50 is the dose at which the effect has come halfway, by size or by number of responders. The logP is the decadic logarithm of the partition coefficient of the neutral form, usually between octanol and water. Usually Ki stands for a measure of affinity in units of concentration, obtained from inhibition or displacement. High values mean weaker binding, low ones tighter binding. The pKB is −log10 of the KB, conventionally taken in molar units. Low values mean a large KB, high ones a small KB. As usually defined, the inhibition in vivo is how much of the control response was suppressed. The term clearance denotes a measure of how efficiently the substance is removed, as volume per time. A high value points to a high capacity for elimination.
